The values that follow come from ChEMBL document CHEMBL4043302, “Lead Diversification at the Nanomole Scale Using Liver Microsomes and Quantitative Nuclear Magnetic Resonance Spectroscopy: Application to Phosphodiesterase 2 Inhibitors” (J Med Chem, 2018).

For data set [1], the system named is Liver. Nature of the data set: Drug level in human liver microsomes treated with 5-(5-(Cyclopentylmethyl)-4,5,6,7-tetrahydropyrazolo[1,5-a]-pyrazin-3-yl)-7-methylimidazo[5,1-f ][1,2,4]triazin-4(3H)-one at 20 uM after 1.5 hrs by UHPLC-UV-HRMS method. It counts as ADME, microsome. The gist of the method:
(§1)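 Preparative incubation: substrate 20 µM with liver microsomes (2 mg/mL) of the listed species in 0.1 M potassium phosphate, pH 7.5, with MgCl2 3.3 mM and NADPH 1.3 mM. Run at 37°C in a shaking water bath and stopped with an equal volume of CH3CN. Products were fractionated by HPLC and quantified by qNMR in d6-DMSO.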

The nature of data set [2]: Intrinsic clearance in human hepatocytes assessed per million cells at 1 uM after 0.5 to 4 hrs by HPLC-HRMS method. It counts as ADME, cell-based, Hepatocyte. The following applies: human hepatocytes, read-out: CLH. The gist of the method: (§2)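 Compound at 1 µM was dried from d6-DMSO and redissolved in Williams E medium. Pooled human hepatocytes were added at 680000 cells/mL. Samples were quenched in water/CH3CN (2:1) with 2% formic acid and clozapine as internal standard, then analysed by HPLC-HRMS in positive-ion full scan. k came from the slope of ln peak-area ratio versus time; CLint = k / cell concentration. Non-specific binding was not measured.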

Data set [3] addresses cGMP-dependent 3',5'-cyclic phosphodiesterase (Homo sapiens, UniProt O00408). Nature of the data set: Inhibition of human PDE2A1 using 3',5'-[3H]cGMP as substrate after 30 mins by scintillation proximity assay.
Data set [4] is described as follows: Apparent permeability across RRCK cells after 1.5 hrs. It counts as ADME, cell-based, Canis lupus familiaris, MDCKII-LE. As to conditions: dog, MDCK.
A short description of data set [5]: Metabolic stability in human hepatocytes at 1 uM after 0.5 to 4 hrs by HPLC-HRMS method. It is filed as ADME, cell-based, Hepatocyte. In short, it runs like this: as §2
Data set [6] is described as follows: Drug metabolism in hamster liver microsomes assessed as 7-(5-(6-Hydroxypyridin-3-yl)-3-methyl-1H-pyrazol-4-yl)-2,5-dimethylimidazo[5,1-f ][1,2,4]triazin-4(3H)-one formation at 20 uM after 1.5 hrs by UHPLC-UV-HRMS method. It is filed as ADME, microsome. As to conditions: cricetinae. In short, it runs like this:
as §1
A general note: Microsomes from liver hold many membrane-bound enzymes, among them those of drug oxidation.

The nature of data set [7]: Drug metabolism in hamster liver microsomes assessed as 7-(5-(6-Methoxypyridin-3-yl)-3-methyl-1H-pyrazol-4-yl)-2,5-dimethylimidazo[5,1-f ][1,2,4]triazin-4(3H)-one formation at 20 uM after 1.5 hrs by UHPLC-UV-HRMS method. It counts as ADME, microsome. The following applies: cricetinae. The gist of the method: as §1
Data set [8] is described as follows: Drug metabolism in hamster liver microsomes assessed as 5-(Hydroxymethyl)-7-(5-(6-methoxypyridin-3-yl)-1,3-dimethyl-1H-pyrazol-4-yl)-2-methylimidazo[5,1-f ][1,2,4]triazin-4(3H)-one formation at 20 uM after 1.5 hrs by UHPLC-UV-HRMS method. The following applies: cricetinae. It counts as ADME, microsome. The gist of the method: as §1
Data set [9] is described as follows: Drug metabolism in hamster liver microsomes assessed as 5-(Hydroxymethyl)-7-(5-(6-methoxypyridin-3-yl)-3-methyl-1Hpyrazol-4-yl)-2-methylimidazo[5,1-f ][1,2,4]triazin-4(3H)-one formation at 20 uM after 1.5 hrs by UHPLC-UV-HRMS method. It counts as ADME, microsome. The following applies: cricetinae. The gist of the method:
as §1

In data set [10] the test system is Liver. Nature of the data set: Drug metabolism in human liver microsomes assessed as 5-(5-((2-Hydroxycyclopentyl)methyl)-4,5,6,7-tetrahydropyrazolo-[1,5-a]pyrazin-3-yl)-7-methylimidazo[5,1-f][1,2,4]triazin-4(3H)-one diastereomer 2 formation at 20 uM after 1.5 hrs by UHPLC-UV-HRMS method. It counts as ADME, microsome. In short, it runs like this: as §1
Data set [11] concerns Liver. The data set is described as follows: Drug metabolism in human liver microsomes assessed as 5-(5-((2-Hydroxycyclopentyl)methyl)-4,5,6,7-tetrahydropyrazolo-[1,5-a]pyrazin-3-yl)-7-methylimidazo[5,1-f][1,2,4]triazin-4(3H)-one diastereomer 1 formation at 20 uM after 1.5 hrs by UHPLC-UV-HRMS method. It is filed as ADME, microsome. In short, it runs like this:
as §1

The nature of data set [12]: Drug metabolism in cynomolgus monkey liver microsomes assessed as 7-(1,3-Dimethyl-5-(5-(trifluoromethyl)pyridin-2-yl)-1H-pyrazol-4-yl)-5-(hydroxymethyl)-2-methylimidazo[5,1-f ][1,2,4]triazin-4(3H)-one formation at 20 uM after 1.2 hrs by UHPLC-UV-HRMS method. It counts as ADME, Macaca fascicularis, microsome. In short, it runs like this: as §1
The nature of data set [13]: Drug metabolism in cynomolgus monkey liver microsomes assessed as 5-(Hydroxymethyl)-7-(3-(hydroxymethyl)-1-methyl-5-(5-(trifluoromethyl)pyridin-2-yl)-1H-pyrazol-4-yl)-2-methylimidazo-[5,1-f ][1,2,4]triazin-4(3H)-one formation at 20 uM after 1.2 hrs by UHPLC-UV-HRMS method. It counts as ADME, Macaca fascicularis, microsome. The gist of the method:
as §1

Data set [14] can be described thus: Drug metabolism in cynomolgus monkey liver microsomes assessed as 4-(2,5-Dimethyl-4-oxo-3,4-dihydroimidazo[5,1-f ][1,2,4]triazin-7-yl)-1-methyl-5-(5-(trifluoromethyl)pyridin-2-yl)-1H-pyrazole-3-carbaldehyde formation at 20 uM after 1.2 hrs by UHPLC-UV-HRMS method. It counts as ADME, Macaca fascicularis, microsome. The gist of the method:
as §1

Data set [15] is described as follows: Drug metabolism in cynomolgus monkey liver microsomes assessed as 7-(3-(Hydroxymethyl)-1-methyl-5-(5-(trifluoromethyl)pyridin-2-yl)-1H-pyrazol-4-yl)-2,5-dimethylimidazo[5,1-f ][1,2,4]triazin-4(3H)-one formation at 20 uM after 1.2 hrs by UHPLC-UV-HRMS method. It counts as ADME, Macaca fascicularis, microsome. The gist of the method: as §1

Chain of cGMP-dependent 3',5'-cyclic phosphodiesterase (O00408 whole entry): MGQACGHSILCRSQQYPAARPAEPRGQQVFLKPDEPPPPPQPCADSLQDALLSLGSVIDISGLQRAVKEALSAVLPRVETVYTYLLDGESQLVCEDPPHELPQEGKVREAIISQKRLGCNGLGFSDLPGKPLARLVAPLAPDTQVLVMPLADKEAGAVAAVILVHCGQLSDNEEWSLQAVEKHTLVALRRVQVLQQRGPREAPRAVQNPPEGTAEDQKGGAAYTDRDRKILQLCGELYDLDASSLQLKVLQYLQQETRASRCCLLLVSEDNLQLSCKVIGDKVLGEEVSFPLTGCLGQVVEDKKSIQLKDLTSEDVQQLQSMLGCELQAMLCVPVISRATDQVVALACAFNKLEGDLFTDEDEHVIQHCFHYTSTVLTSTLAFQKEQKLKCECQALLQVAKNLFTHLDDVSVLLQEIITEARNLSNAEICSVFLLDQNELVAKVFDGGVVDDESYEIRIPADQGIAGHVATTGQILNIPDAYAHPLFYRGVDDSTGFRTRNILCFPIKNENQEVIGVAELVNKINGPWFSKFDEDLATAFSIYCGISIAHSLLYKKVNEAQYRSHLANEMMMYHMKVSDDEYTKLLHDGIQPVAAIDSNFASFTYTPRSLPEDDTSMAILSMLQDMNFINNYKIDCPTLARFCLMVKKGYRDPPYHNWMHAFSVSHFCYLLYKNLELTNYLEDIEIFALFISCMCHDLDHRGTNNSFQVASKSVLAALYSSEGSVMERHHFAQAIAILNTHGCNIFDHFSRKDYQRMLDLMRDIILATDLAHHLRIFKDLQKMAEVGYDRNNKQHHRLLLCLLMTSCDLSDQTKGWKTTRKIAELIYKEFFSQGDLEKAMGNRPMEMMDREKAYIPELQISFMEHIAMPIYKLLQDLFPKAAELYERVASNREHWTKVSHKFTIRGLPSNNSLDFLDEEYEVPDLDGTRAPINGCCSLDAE

In general, IC50 refers to the point on the concentration scale where inhibition reaches its midpoint. Broadly, the Papp is the rate of passage across a membrane or cell layer, normalised by area and donor concentration. Regarding `Cc1nc(-c2cnn3c2CN(CC2CCCC2O)CC3)c2c(=O)[nH]cnn12` (single isomer, unassigned; diastereomer 1), the Drug metabolism result in [1] is “Metabolite_Detected”. Also, the hepatocyte CLint at 1 µM in data set [2] stood at 5.4 µL/min/1e6 cells. Moreover, the IC50 in data set [3] was > 2000 nM. In data set [4], the Papp at 1.5 h is 1.8 ×10⁻⁶ cm/s.

Consider `COc1ccc(-c2c(-c3nc(C)c4c(=O)[nH]c(C)nn34)c(C)nn2C)cn1`, for which the Stability entry in data set [5] is “Stable”. Besides, the Drug metabolism result in [6], in data set [7], in data set [8] and in [9] was “Metabolite_Detected” in each case.

With `Cc1nc(-c2cnn3c2CN(CC2CCCC2)CC3)c2c(=O)[nH]cnn12`, the hepatocyte CLint at 1 µM in [2] worked out at 16 µL/min/1e6 cells. Further, the Drug metabolism entry in data set [10] and in data set [11] was “Metabolite_Detected” in each case. The Papp at 1.5 h in data set [4] is 24 ×10⁻⁶ cm/s.

Consider `Cc1nn2c(-c3c(C)nn(C)c3-c3ccc(C(F)(F)F)cn3)nc(C)c2c(=O)[nH]1`, for which the Stability entry in [5] is “Stable”. Further, the Drug metabolism entry in [12], in data set [13], in [14] and in data set [15] was “Metabolite_Detected” in each case. For the same molecule, the Papp at 1.5 h in data set [4] was 16 ×10⁻⁶ cm/s.
